Reference: ChEMBL document CHEMBL1151922, “Structure-activity relationships of 3,5-disubstituted benzamides as glucokinase activators with potent in vivo efficacy” (Bioorg Med Chem, 2009)
Calls of active or inactive are those of the source. The rule behind the calls is not given here.

Key:
Hexokinase-4 [1] = biological target: T1, Hexokinase-4 (Homo sapiens, UniProt P35557); assay: Activation of flag-tagged human recombinant liver glucokinase expressed in Escherichia coli by glucose-6-phosphate dehydrogenase coupled continuous spectrophotometric assay in presence of 2.5 mM glucose
T1 sequence (P35557 whole entry): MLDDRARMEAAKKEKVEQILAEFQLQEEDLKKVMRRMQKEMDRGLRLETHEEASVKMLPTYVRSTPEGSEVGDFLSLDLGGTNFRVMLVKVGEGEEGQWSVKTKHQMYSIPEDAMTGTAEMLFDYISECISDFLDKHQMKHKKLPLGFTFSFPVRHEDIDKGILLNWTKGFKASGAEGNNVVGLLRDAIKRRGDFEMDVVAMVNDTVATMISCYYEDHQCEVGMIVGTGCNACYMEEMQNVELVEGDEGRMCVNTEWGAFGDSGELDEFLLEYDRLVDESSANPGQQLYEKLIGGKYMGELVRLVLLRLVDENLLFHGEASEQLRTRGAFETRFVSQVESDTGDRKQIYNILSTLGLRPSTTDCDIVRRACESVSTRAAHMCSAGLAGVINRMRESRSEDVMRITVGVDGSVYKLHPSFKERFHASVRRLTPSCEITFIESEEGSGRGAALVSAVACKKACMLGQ

Hexokinase-4 [2] = biological target: T1, Hexokinase-4; assay: Activation of flag-tagged human recombinant liver glucokinase expressed in Escherichia coli by glucose-6-phosphate dehydrogenase coupled continuous spectrophotometric assay in presence of 10 mM glucose
[3] = Octanol-water distribution coefficient, log D at pH 7.4 by HPLC-MS analysis
[4] = Solubility in water at pH 7.4 by HPLC-UV method
Mus musculus [5] = assay: Glucose lowering effect in normal-fed ICR mouse assessed as decrease in blood glucose AUC level at 3 mg/kg, po; type: functional, organism-based; set-up: dose 3 mg/kg
Procedure, shortened: (§1)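 Male ICR mice aged ten to eleven weeks, fed ad libitum, given a single oral dose suspended in 0.5% methylcellulose; vehicle alone served as control. Blood glucose was measured immediately before dosing and at 0.5, 1, 1.5, 2, 3 and 4 h afterwards.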

Mus musculus [6] = assay: Glucose lowering effect in normal-fed ICR mouse assessed as decrease in blood glucose AUC level at 10 mg/kg, po; type: functional, organism-based; set-up: dose 10 mg/kg; procedure, shortened: as §1
Mus musculus [7] = assay: Glucose lowering effect in high-fat diet mouse assessed as decrease in blood glucose level at 3 mg/kg, po; type: functional, organism-based; set-up: dose 3 mg/kg
Procedure, shortened: (§2)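 Male high-fat-diet mice aged forty-one weeks, fed freely, dosed orally in 0.5% methylcellulose vehicle against a vehicle-only group. Blood glucose was sampled just before dosing and at 1, 2, 4 and 6 h after.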

Mus musculus [8] = assay: Glucose lowering effect in high-fat diet mouse assessed as decrease in blood glucose level at 10 mg/kg, po; type: functional, organism-based; set-up: dose 10 mg/kg; procedure, shortened: as §2
Mus musculus [9] = assay: Glucose lowering effect in high-fat diet mouse assessed as decrease in blood glucose AUC level at 3 mg/kg, po; type: functional, organism-based; set-up: dose 3 mg/kg; procedure, shortened: as §2
Mus musculus [10] = assay: Glucose lowering effect in high-fat diet mouse assessed as decrease in blood glucose AUC level at 10 mg/kg, po; type: functional, organism-based; set-up: dose 10 mg/kg; procedure, shortened: as §2
Mus musculus [11] = assay: Glucose lowering effect in KKAy mouse assessed as decrease in blood glucose level at 10 mg/kg, po; type: functional, organism-based; set-up: dose 10 mg/kg
Procedure, shortened: (§3)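 Male KKAy mice aged nine weeks, fasted 4 h beforehand, given a single oral dose in 0.5% methylcellulose vehicle, with a vehicle-only control group. Blood glucose was read just before dosing and at 0.5, 1, 2 and 4 h afterwards.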

Mus musculus [12] = assay: Glucose lowering effect in KKAy mouse assessed as decrease in blood glucose level at 30 mg/kg, po; type: functional, organism-based; set-up: dose 30 mg/kg; procedure, shortened: as §3
Mus musculus [13] = assay: Glucose lowering effect in KKAy mouse assessed as decrease in blood glucose AUC level at 10 mg/kg, po; type: functional, organism-based; set-up: dose 10 mg/kg; procedure, shortened: as §3
Mus musculus [14] = assay: Glucose lowering effect in KKAy mouse assessed as decrease in blood glucose AUC level at 30 mg/kg, po; type: functional, organism-based; set-up: dose 30 mg/kg; procedure, shortened: as §3
[15] = AUC (0 to infinity) in Sprague-Dawley rat at 1 mg/kg, iv; type: ADME, organism-based; set-up: time infinity, dose 1 mg/kg, route intravenous; details: plasma
[16] = Plasma clearance in Sprague-Dawley rat at 1 mg/kg, iv; type: ADME, organism-based; set-up: dose 1 mg/kg, route intravenous
[17] = Half life in Sprague-Dawley rat at 1 mg/kg, iv; type: ADME, organism-based; set-up: dose 1 mg/kg, route intravenous; details: in vivo
[18] = Volume of distribution at steady state in Sprague-Dawley rat at 1 mg/kg, iv; type: ADME, organism-based; set-up: dose 1 mg/kg, route intravenous; details: in vivo, read-out: Vdss
[19] = AUC (0 to infinity) in Sprague-Dawley rat at 3 mg/kg, po; type: ADME, organism-based; set-up: dose 3 mg/kg, route oral, time infinity; details: plasma
[20] = Cmax in Sprague-Dawley rat at 3 mg/kg, po; type: ADME, organism-based; set-up: dose 3 mg/kg, route oral; details: in vivo
[21] = Tmax in Sprague-Dawley rat at 3 mg/kg, po; type: ADME, organism-based; set-up: dose 3 mg/kg, route oral; details: in vivo
[22] = Oral bioavailability in Sprague-Dawley rat at 3 mg/kg; type: ADME, organism-based; details: in vivo
[23] = AUC (0 to infinity) in Beagle dog at 0.3 mg/kg, iv; type: ADME, organism-based, Canis lupus familiaris; set-up: time infinity, dose 0.3 mg/kg, route intravenous; details: plasma
[24] = Plasma clearance in Beagle dog at 0.3 mg/kg, iv; type: ADME, organism-based, Canis lupus familiaris; set-up: dose 0.3 mg/kg, route intravenous
[25] = Half life in Beagle dog at 0.3 mg/kg, iv; type: ADME, organism-based, Canis lupus familiaris; set-up: dose 0.3 mg/kg, route intravenous; details: in vivo
[26] = Volume of distribution at steady state in Beagle dog at 0.3 mg/kg, iv; type: ADME, organism-based, Canis lupus familiaris; set-up: dose 0.3 mg/kg, route intravenous; details: in vivo, read-out: Vdss
[27] = Cmax in Beagle dog at 1 mg/kg, po; type: ADME, organism-based, Canis lupus familiaris; set-up: dose 1 mg/kg, route oral; details: in vivo
[28] = Tmax in Beagle dog at 1 mg/kg, po; type: ADME, organism-based, Canis lupus familiaris; set-up: dose 1 mg/kg, route oral; details: in vivo
[29] = Oral bioavailability in Beagle dog at 1 mg/kg; type: ADME, organism-based, Canis lupus familiaris; details: in vivo
[30] = AUC (0 to infinity) in Beagle dog at 1 mg/kg, po; type: ADME, organism-based, Canis lupus familiaris; set-up: dose 1 mg/kg, route oral, time infinity; details: plasma

CC(C)Oc1cc(Oc2ccc(S(C)(=O)=O)cc2)cc(C(=O)Nc2nccs2)c1
EC50 (Hexokinase-4 [1]): 170 nM | EC50 (Hexokinase-4 [2]): 60 nM | logD [3]: > 5

CC(CN(C)C)Oc1cc(Oc2ccc(S(C)(=O)=O)cc2)cc(C(=O)Nc2nccs2)c1 (racemic)
EC50 (Hexokinase-4 [1]): 12000 nM | EC50 (Hexokinase-4 [2]): 2600 nM

CS(=O)(=O)c1ccc(Oc2cc(O[C@H]3CCC[C@H]3O)cc(C(=O)Nc3nccs3)c2)cc1
EC50 (Hexokinase-4 [1]): 260 nM | EC50 (Hexokinase-4 [2]): 110 nM

Cn1cnnc1Sc1ccc(N)c(C(=O)Nc2nccs2)c1
EC50 (Hexokinase-4 [1]): 420 nM | EC50 (Hexokinase-4 [2]): 140 nM

CS(=O)(=O)c1ccc(Oc2cc(O[C@H]3CCOC3)cc(C(=O)Nc3nccs3)c2)cc1
EC50 (Hexokinase-4 [1]): 190 nM | EC50 (Hexokinase-4 [2]): 50 nM

CS(=O)(=O)c1ccc(Oc2cc(O[C@@H]3CCC[C@@H]3O)cc(C(=O)Nc3nccs3)c2)cc1
EC50 (Hexokinase-4 [1]): 3400 nM | EC50 (Hexokinase-4 [2]): 1200 nM

COCC(COC)Oc1cc(Oc2ccc(S(C)(=O)=O)cc2)cc(C(=O)Nc2nccs2)c1
EC50 (Hexokinase-4 [1]): 610 nM | EC50 (Hexokinase-4 [2]): 120 nM | logD [3]: > 4

Cc1csc(NC(=O)c2cc(Oc3ccc(S(C)(=O)=O)cc3)cc(OC(C)C)c2)n1
solubility [4]: < 0.1 µg/mL | logD [3]: > 5 | Activity (Mus musculus [5]): inactive | Activity (Mus musculus [6]): inactive

CS(=O)(=O)c1ccc(Oc2cc(OC(CO)C(F)(F)F)cc(C(=O)Nc3nccs3)c2)cc1 (racemic)
EC50 (Hexokinase-4 [1]): 790 nM | EC50 (Hexokinase-4 [2]): 240 nM | logD [3]: > 4

Cc1csc(NC(=O)c2cc(Oc3ccc(S(C)(=O)=O)cc3)cc(OC(C)C(=O)O)c2)n1 (racemic)
EC50 (Hexokinase-4 [1]): 30000 nM | EC50 (Hexokinase-4 [2]): 7400 nM

CCC(COC)Oc1cc(Oc2ccc(S(C)(=O)=O)cc2)cc(C(=O)Nc2nccs2)c1 (racemic)
EC50 (Hexokinase-4 [1]): 190 nM | EC50 (Hexokinase-4 [2]): 60 nM | logD [3]: > 5

CS(=O)(=O)c1ccc(Oc2cc(O[C@@H]3CCC[C@H]3O)cc(C(=O)Nc3nccs3)c2)cc1
EC50 (Hexokinase-4 [1]): 3700 nM | EC50 (Hexokinase-4 [2]): 1600 nM

C[C@@H](CO)Oc1cc(Oc2ccc(S(C)(=O)=O)cc2)cc(C(=O)Nc2nccs2)c1
Activity (Mus musculus [5]): Active | Activity (Mus musculus [6]): Active | Activity (Mus musculus [7]): Active | Activity (Mus musculus [8]): Active | Activity (Mus musculus [9]): Active | Activity (Mus musculus [10]): Active | Activity (Mus musculus [11]): Active | Activity (Mus musculus [12]): Active | Activity (Mus musculus [13]): Active | Activity (Mus musculus [14]): Active | AUC(0-inf) [15]: 10 µM·h | clearance [16]: 3.9 mL/min/kg | half-life [17]: 1.3 h | Vd [18]: 0.19 L/kg | AUC(0-inf) [19]: 12 µM·h | Cmax [20]: 3400 nM | Tmax [21]: 0.3 h | bioavailability [22]: 33% | AUC(0-inf) [23]: 2.4 µM·h | clearance [24]: 4.6 mL/min/kg | half-life [25]: 5.4 h | Vd [26]: 1.56 L/kg | Cmax [27]: 800 nM | Tmax [28]: 1.2 h | bioavailability [29]: 57% | AUC(0-inf) [30]: 4.6 µM·h

CS(=O)(=O)c1ccc(Oc2cc(O[C@H]3CCC[C@H]3O)cc(C(=O)Nc3nccs3)c2)cc1 (racemic)
EC50 (Hexokinase-4 [1]): 460 nM | EC50 (Hexokinase-4 [2]): 120 nM | logD [3]: 3.4

CS(=O)(=O)c1ccc(Oc2cc(OCCO)cc(C(=O)Nc3nccs3)c2)cc1
EC50 (Hexokinase-4 [1]): 780 nM | EC50 (Hexokinase-4 [2]): 200 nM | logD [3]: 2.4

CS(=O)(=O)c1ccc(Oc2cc(OC3CCCC3)cc(C(=O)Nc3nccs3)c2)cc1
EC50 (Hexokinase-4 [1]): 490 nM | EC50 (Hexokinase-4 [2]): 240 nM | logD [3]: > 5

CS(=O)(=O)c1ccc(Oc2cc(O[C@H]3CCC[C@@H]3O)cc(C(=O)Nc3nccs3)c2)cc1 (stereo in doubt)
EC50 (Hexokinase-4 [1]): 280 nM | EC50 (Hexokinase-4 [2]): 170 nM

COCC(C)Oc1cc(Oc2ccc(S(C)(=O)=O)cc2)cc(C(=O)Nc2nccs2)c1 (racemic)
EC50 (Hexokinase-4 [1]): 190 nM | EC50 (Hexokinase-4 [2]): 70 nM | logD [3]: 4

CS(=O)(=O)c1ccc(Oc2cc(O[C@H]3CCC[C@@H]3O)cc(C(=O)Nc3nccs3)c2)cc1 (stereo in doubt; 6j)
EC50 (Hexokinase-4 [1]): 160 nM | EC50 (Hexokinase-4 [2]): 90 nM

CC(C)C(CO)Oc1cc(Oc2ccc(S(C)(=O)=O)cc2)cc(C(=O)Nc2nccs2)c1 (racemic)
EC50 (Hexokinase-4 [1]): 360 nM | EC50 (Hexokinase-4 [2]): 200 nM | logD [3]: > 4

CS(=O)(=O)c1ccc(Oc2cc(OC3CCOCC3)cc(C(=O)Nc3nccs3)c2)cc1
EC50 (Hexokinase-4 [1]): 460 nM | EC50 (Hexokinase-4 [2]): 120 nM | logD [3]: 4.1

CC(CN)Oc1cc(Oc2ccc(S(C)(=O)=O)cc2)cc(C(=O)Nc2nccs2)c1 (racemic)
EC50 (Hexokinase-4 [1]): 1500 nM | EC50 (Hexokinase-4 [2]): 210 nM | logD [3]: 1.1

CC(CCO)Oc1cc(Oc2ccc(S(C)(=O)=O)cc2)cc(C(=O)Nc2nccs2)c1 (racemic)
EC50 (Hexokinase-4 [1]): 150 nM | EC50 (Hexokinase-4 [2]): 60 nM | logD [3]: 3.4

CS(=O)(=O)c1ccc(Oc2cc(OC3CCNC3)cc(C(=O)Nc3nccs3)c2)cc1 (racemic)
EC50 (Hexokinase-4 [1]): 18000 nM | EC50 (Hexokinase-4 [2]): 4200 nM

CS(=O)(=O)c1ccc(Oc2cc(O[C@@H]3CCOC3)cc(C(=O)Nc3nccs3)c2)cc1
EC50 (Hexokinase-4 [1]): 1800 nM | EC50 (Hexokinase-4 [2]): 300 nM

CS(=O)(=O)c1ccc(Oc2cc(OC3CCOC3)cc(C(=O)Nc3nccs3)c2)cc1 (racemic)
logD [3]: 4.2

CN1CCC(Oc2cc(Oc3ccc(S(C)(=O)=O)cc3)cc(C(=O)Nc3nccs3)c2)C1 (racemic)
EC50 (Hexokinase-4 [1]): 24000 nM | EC50 (Hexokinase-4 [2]): 7300 nM

CC(CO)Cc1cc(Oc2ccc(S(C)(=O)=O)cc2)cc(C(=O)Nc2nccs2)c1 (racemic)
EC50 (Hexokinase-4 [1]): 750 nM | EC50 (Hexokinase-4 [2]): 250 nM | logD [3]: 3.4
